IDH1 mut inh = blocks human IDH1 R132H reductase activity. O75874. diaphorase/resazurin fluorescence, 60 min. inhibition, % at 10 µM. 70,000 tested, 0.18% active. AID 624101; in the data active means inhibition above about 34%; inconclusive means no clear call, values can overlap the other calls; inactive means below about 11%;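 further: 0% = DMSO and 100% = no enzyme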
Target sequence (O75874 whole entry R132H): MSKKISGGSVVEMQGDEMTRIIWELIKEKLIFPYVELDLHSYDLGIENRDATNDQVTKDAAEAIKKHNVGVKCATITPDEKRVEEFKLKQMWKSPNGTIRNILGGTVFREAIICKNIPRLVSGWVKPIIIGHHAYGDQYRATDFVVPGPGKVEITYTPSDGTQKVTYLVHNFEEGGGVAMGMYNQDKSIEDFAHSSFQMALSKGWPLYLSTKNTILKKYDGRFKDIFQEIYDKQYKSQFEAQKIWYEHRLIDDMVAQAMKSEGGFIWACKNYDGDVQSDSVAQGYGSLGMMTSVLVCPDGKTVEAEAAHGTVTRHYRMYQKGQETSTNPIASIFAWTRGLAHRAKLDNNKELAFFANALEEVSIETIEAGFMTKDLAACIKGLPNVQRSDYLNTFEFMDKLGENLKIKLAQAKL
T cruzi growth-1 = T. cruzi proliferation inhibition. T. cruzi beta-gal in NIH3T3, GalScreen luminescence, 90 h. 77,000 tested, 5.9% active. inhibition, % at 8.34 µM;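 active means mean inhibition above about 93%, with at least 55% of replicates each passing it, limit read from the data, passing the limit was not always enough; inconclusive means only one of those two conditions holds; inactive means neither condition holds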
Pf Dd2 growth = inhibitors of Plasmodium falciparum Dd2 growth; 94,000 tested, 2.3% active; activity change, % at 10 µM; P. falciparum Dd2 growth, SYBR Green, 72 h; hits give low values; in the data active means activity change below about -80%; inconclusive means no clear call, values can overlap the other calls
KDM4C inh = KDM4C (human) demethylase inhibition; Q9H3R0; GST-KDM4C 2-372, H3K9me3 peptide, LANCE TR-FRET; inhibition, % at 12.5 µM; 96,000 tested, 0.15% active; AID 720574;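 active means mean replicate inhibition above about 25%, with at least 55% of replicates also reaching it, limit read from the data, passing the limit was not always enough; inconclusive means only one of those two conditions met; inactive means neither condition met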
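Material: GST-tagged GASC-1 (JMJD2C) catalytic fragment, aa 2-372. Input: enzyme final amount 10 nM. Medium: HEPES buffer, pH 7.5, plus ascorbate. Reagent: H3K9me3 peptide substrate, Fe(II), 2-oxoglutarate. Doses: single dose. Times: reaction 30 min RT, detection step 1 h RT. Measured by: LANCE TR-FRET. Evaluation: Fall in 671/618 emission ratio as inhibition.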
T cruzi growth-2 = Trypanosoma cruzi proliferation inhibition | shares compounds with T cruzi growth-1 | T. cruzi beta-gal in NIH3T3, GalScreen luminescence, 90 h | inhibition, % at 8.35 µM | 5,600 tested, 72% active | AID 651739;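 active means mean replicate inhibition above about 95% and at least 55% of replicates individually reaching it, limit read from the data; inconclusive means only one of the two criteria is met; inactive means neither criterion is met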
T cruzi growth-3 = blocks T. cruzi growth in NIH3T3 host cells. inhibition, % at 2.09 µM. 5,600 tested, 21% active. shares compounds with T cruzi growth-1. T. cruzi beta-gal in NIH3T3, GalScreen luminescence, 90 h;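 active means mean inhibition above about 95%, with at least 55% of replicates also reaching it, limit read from the data; inconclusive means meets just one of the two conditions; inactive means meets neither condition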;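 further: plate controls were neutral control median for no effect and positive control median for full effect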
3T3 cytotox = kills mouse NIH/3T3 fibroblasts | shares compounds with T cruzi growth-1 | NIH/3T3 viability, CellTiter-Glo ATP luminescence, 90 h | cytotoxicity (signal decrease), % at 8.35 µM | 5,600 tested, 14% active | AID 651742;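 active means mean signal decrease across replicates above about 35% based on untreated-well scatter, with enough replicates individually passing, limit read from the data; inconclusive means no rule stated though some were filed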;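 further: 0% = median of neutral control wells and 100% = median of positive control wells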
NIH3T3 tox 2 = kills mouse NIH/3T3 fibroblasts; inhibition, % at 24.9 µM; NIH/3T3 viability, CellTiter-Glo ATP luminescence, 90 h; 5,600 tested, 56% active; AID 651744; shares compounds with T cruzi growth-1;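 active means mean loss of cell viability signal at or above a set limit, and enough replicates individually reaching it; inconclusive means meets only the mean limit or only the replicate share; inactive means meets neither condition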;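 further: 0% = median of neutral control wells and 100% = median of positive control wells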
* = called active by the depositor. This is a sample that favours compounds with a hit; in the whole collection about 5.8% have one here.

How did COc1cc(NC(=O)CN(C)S(=O)(=O)c2cc(Cl)ccc2Cl)cc(OC)c1 do in these assays?
IDH1 mut inh: 0

What do the screens show for `C[C@H](CO)N1C[C@H](C)[C@@H](CN(C)C(=O)c2ccccc2F)Oc2ncc(C#Cc3cccc(F)c3)cc2C1=O`?
IDH1 mut inh: 1; T cruzi growth-1: 99*; Pf Dd2 growth: -87*; KDM4C inh: -1; T cruzi growth-2: 103*; T cruzi growth-3: 36; 3T3 cytotox: -11; NIH3T3 tox 2: -10

What do the screens show for `C[C@H](CO)N1C[C@H](C)[C@H](CN(C)C(=O)NC2CCCCC2)Oc2ncc(C#Cc3ccccc3)cc2C1=O`?
IDH1 mut inh: 0; T cruzi growth-1: 98*; Pf Dd2 growth: -45; T cruzi growth-2: 106*; T cruzi growth-3: 53; 3T3 cytotox: 41*; NIH3T3 tox 2: 58*

What do the screens show for `CNC[C@H]1OCCCC[C@H](C)Oc2ccc(NS(=O)(=O)c3ccc(C)cc3)cc2C(=O)N([C@@H](C)CO)C[C@@H]1C`?
IDH1 mut inh: 6; T cruzi growth-1: 102*; Pf Dd2 growth: -8; KDM4C inh: 7; T cruzi growth-2: -10; T cruzi growth-3: -12; 3T3 cytotox: 1; NIH3T3 tox 2: 11

How did CC(C)NC(=O)N(C)C[C@@H]1Oc2cc(C#Cc3ccc(F)cc3)ccc2S(=O)(=O)N([C@@H](C)CO)C[C@@H]1C do in these assays?
IDH1 mut inh: 0; T cruzi growth-1: 114*; Pf Dd2 growth: -45; KDM4C inh: 1; T cruzi growth-2: 107*; T cruzi growth-3: 66; 3T3 cytotox: 21; NIH3T3 tox 2: inconclusive

How did COCC(=O)N1[C@H](C#N)[C@H](c2ccc(C#Cc3ccccc3F)cc2)[C@@H]1CO do in these assays?
T cruzi growth-1: 102*; Pf Dd2 growth: -20; KDM4C inh: 0; T cruzi growth-2: 103*; T cruzi growth-3: 90; 3T3 cytotox: -3; NIH3T3 tox 2: inconclusive

Results for COc1cccc(NC(=O)N(C)C[C@H]2Oc3ncc(C#Cc4ccc(F)cc4)cc3C(=O)N([C@@H](C)CO)C[C@@H]2C)c1 ?
T cruzi growth-1: 121*; Pf Dd2 growth: -46; KDM4C inh: -4; T cruzi growth-2: 106*; T cruzi growth-3: 100*; 3T3 cytotox: 23; NIH3T3 tox 2: 38*

What do the screens show for `O=[N+]([O-])c1ccc(NCCNS(=O)(=O)c2ccc(Br)cc2)cc1`?
IDH1 mut inh: 0

What do the screens show for `C[C@@H]1CN([C@@H](C)CO)C(=O)c2ccccc2-c2ccccc2CO[C@H]1CN(C)C(=O)Nc1ccnc(N2CCOCC2)c1`?
IDH1 mut inh: -1; T cruzi growth-1: 109*; Pf Dd2 growth: -12; KDM4C inh: -1; T cruzi growth-2: 102*; T cruzi growth-3: 92; 3T3 cytotox: 6; NIH3T3 tox 2: 11

What do the screens show for `COc1ccccc1-c1ccc2c(c1)O[C@@H](CN(C)S(=O)(=O)c1ccc(F)cc1)[C@H](C)CN([C@H](C)CO)S2(=O)=O`?
IDH1 mut inh: -1; T cruzi growth-1: 18; Pf Dd2 growth: 36; KDM4C inh: -1

What do the screens show for `Cc1ccc(S(=O)(=O)Nc2ccc3c(c2)C(=O)N([C@H](C)CO)C[C@H](C)[C@H](CN(C)C(=O)Nc2ccc(C(F)(F)F)cc2)OCCCC[C@@H](C)O3)cc1`?
IDH1 mut inh: 3; T cruzi growth-1: 103*; Pf Dd2 growth: -51; KDM4C inh: 1; T cruzi growth-2: 104*; T cruzi growth-3: 54; 3T3 cytotox: 40*; NIH3T3 tox 2: 48*

What do the screens show for `CCCN(C)C[C@H]1OCCCC[C@@H](C)Oc2ccc(NC(=O)Nc3ccc(F)cc3)cc2C(=O)N([C@H](C)CO)C[C@@H]1C`?
T cruzi growth-1: 100*; Pf Dd2 growth: -66; KDM4C inh: -1; T cruzi growth-2: 101*; T cruzi growth-3: 49; 3T3 cytotox: 1; NIH3T3 tox 2: -7

What do the screens show for `O=C(C[C@H]1C[C@@H]2c3cc(NC(=O)c4ccc5c(c4)OCO5)ccc3O[C@@H]2[C@H](CO)O1)NCc1ccc(Oc2ccccc2)cc1`?
IDH1 mut inh: -1; T cruzi growth-1: 177*; Pf Dd2 growth: -18; KDM4C inh: -2; T cruzi growth-2: 99*; T cruzi growth-3: 38; 3T3 cytotox: -15; NIH3T3 tox 2: 45*

Results for Cn1c(SCC(=O)c2ccc([N+](=O)[O-])cc2)nnc1-c1cccs1 ?
IDH1 mut inh: 0

How did C[C@@H]1CN([C@@H](C)CO)C(=O)c2cc(C#Cc3ccccn3)cnc2O[C@H]1CN(C)Cc1ccccc1 do in these assays?
IDH1 mut inh: 0; T cruzi growth-1: 128*; Pf Dd2 growth: -38; KDM4C inh: 0; T cruzi growth-2: 105*; T cruzi growth-3: 92; 3T3 cytotox: 1; NIH3T3 tox 2: 10

Results for C[C@@H]1CCCCO[C@H](CN(C)C(=O)c2ccncc2)[C@@H](C)CN([C@@H](C)CO)C(=O)c2cc(NC(=O)c3ccncc3)ccc2O1 ?
IDH1 mut inh: 1; T cruzi growth-1: 101*; Pf Dd2 growth: 0; KDM4C inh: 1; T cruzi growth-2: -14; T cruzi growth-3: -24; 3T3 cytotox: 12; NIH3T3 tox 2: 8

Results for O=C(O)[C@@H]1[C@@H](CO)[C@@H]2Cn3c(ccc(/C=C/c4ccccc4)c3=O)[C@@H]2N1Cc1ccc2c(c1)OCO2 ?
T cruzi growth-1: 102*; KDM4C inh: 2; T cruzi growth-2: 50; T cruzi growth-3: 0; 3T3 cytotox: 17; NIH3T3 tox 2: 101*

What do the screens show for `Cc1ccc(OCC(=O)Nc2ccc3c(c2)oc2ccccc23)cc1[N+](=O)[O-]`?
IDH1 mut inh: 0

What do the screens show for `O=C(CCc1nc(-c2ccccc2F)no1)Nc1ccccc1Cl`?
IDH1 mut inh: 0

Assay outcomes as filed in PubChem BioAssay.
